According to publication PMC3310921 (Bioorganic & medicinal chemistry, 2010):
Where “and” joins values, the source holds several entries; their conditions need not be identical. Identical values can stand only once. Entries after “also recorded” stand apart in the source; their conditions may differ. Like-named read-outs stand apart in the source and are kept apart here.

How the values were obtained:
[1] = test system: mice; assay: Murine toxicity study; type: in vivo; settings: for Neurotoxicity in mice (in words): 30, 100 and 300 mg/kg intraperitoneally, examined after 0.5 and 4 h
[2] = Cytotoxicity, average of the three normal cells; type: cell-based; settings: human, HGF, HPC and HPLF normal cells (average of the three)
Procedure, shortened: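 Human HGF gingival fibroblasts, HPC pulp cells and HPLF periodontal ligament fibroblasts were exposed to graded concentrations for 24 h, up to a maximum of 400 μM. CC50 is the concentration cutting viable cell number by 50%. It was read from dose–response curves from duplicate determinations, then averaged over the three normal cell types.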

[3] = test system: HL-60 cells; assay: Internucleosomal DNA fragmentation in HL-60 cells; type: cell-based, human; settings: 6 h incubation
[4] = test system: caspase-3 in HSC-2 cells; assay: Caspase-3 activation in HSC-2 cells; type: cell-based, human; settings: 5 h incubation
Procedure, shortened: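 HSC-2 cells, with HL-60 run in parallel, were exposed to the test compound for 5 h, then assayed for caspase-3 activation. The reference was UV irradiation at 6 J/m²/min for 1 min, followed by 3 h incubation. Values are from n = 3.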

[5] = test system: caspase-3 in HL-60 cells; assay: Caspase-3 activation in HL-60 cells; type: cell-based, human; settings: 5 h incubation
[6] = test system: HSC-2 cells; assay: Internucleosomal DNA fragmentation in HSC-2 cells; type: cell-based, human; settings: 6 h incubation
Procedure, shortened: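 After 6 h exposure of HSC-2 cells (HL-60 in parallel), cellular DNA was examined for internucleosomal laddering against a DNA molecular-weight marker.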

[7] = test system: mice; settings: recorded previously ref 25, cited from earlier work; for Neurotoxicity in mice (in words): 30, 100 and 300 mg/kg intraperitoneally, 0.5 and 4 h
[8] = test system: HGF gingival fibroblasts; settings: read-out: CC50 HGF; human normal cells; reported previously ref 26; cited from earlier work
[9] = test system: HL-60 promyelocytic leukemia cells; settings: read-out: CC50 HL-60, human malignant cells, cited from earlier work
[10] = test system: HSC-2 squamous cell carcinoma cells; settings: read-out: CC50 HSC-2, human malignant cells, cited from earlier work
[11] = test system: HPC pulp cells; settings: read-out: CC50 HPC; human normal cells; reported previously ref 26; cited from earlier work
[12] = test system: HPLF periodontal ligament fibroblasts; settings: read-out: CC50 HPLF; human normal cells; reported previously ref 26; cited from earlier work
[13] = test system: HSC-4 squamous cell carcinoma cells; settings: read-out: CC50 HSC-4; human malignant cells; reported previously ref 27; cited from earlier work
[14] = test system: mice; settings: cited from earlier work
[15] = 100 mg/kg intraperitoneally, 0.5 h
[16] = 300 mg/kg intraperitoneally, 0.5 h

O=C1/C(=C/c2ccccc2)CCC/C1=C\c1ccccc1[N+](=O)[O-] [Compound 1a]
Neurotoxicity in mice (in words) [1]: did not display any neurotoxic symptoms
CC50 at 24 h [2]: 45 µM

O=C1/C(=C/c2ccc(F)cc2)CCC/C1=C\c1ccccc1[N+](=O)[O-] [Compound 1b]
CC50 at 24 h [2]: 53 µM

O=C1/C(=C/c2ccc(Cl)cc2)CCC/C1=C\c1ccccc1[N+](=O)[O-] [Compound 1c]
Number of animals demonstrating neurological deficit/number of treated mice ([1]; 300 mg/kg intraperitoneally, 4 h): half or more
Induction of internucleosomal DNA fragmentation [3]: induced the internucleosomal DNA fragmentation
Activation of caspase-3 [4]: no evidence
Activation of caspase-3 [5]: concentration-dependent activation of caspase-3
Induction of internucleosomal DNA fragmentation [6]: no evidence

COc1ccc(/C=C2\CCC/C(=C\c3ccccc3[N+](=O)[O-])C2=O)cc1 [Compound 1f]
CC50 at 24 h [2]: > 395 µM

COc1cc(/C=C2\CCC/C(=C\c3ccccc3[N+](=O)[O-])C2=O)cc(OC)c1OC [Compound 1g]
CC50 at 24 h [2]: 53 µM

O=C1/C(=C/c2ccccc2)CCC/C1=C\c1cccc([N+](=O)[O-])c1 [Compound 2a]
Number of animals demonstrating neurological deficit/number of treated mice [1, 15]: 2/8
Number of animals demonstrating neurological deficit/number of treated mice [1, 16]: half or more and 2/4
Neurotoxicity in mice (in words) [1]: Marginal neurotoxicity
CC50 at 24 h [2]: 19 µM

O=C1/C(=C/c2ccc(F)cc2)CCC/C1=C\c1cccc([N+](=O)[O-])c1 [Compound 2b]
Number of animals demonstrating neurological deficit/number of treated mice [1, 15]: 1/8
CC50 at 24 h [2]: 39 µM

O=C1/C(=C/c2ccc(Cl)cc2)CCC/C1=C\c1cccc([N+](=O)[O-])c1 [Compound 2c]
CC50 at 24 h [2]: 32 µM

CN(C)c1ccc(/C=C2\CCC/C(=C\c3cccc([N+](=O)[O-])c3)C2=O)cc1 [Compound 2d]
Number of animals demonstrating neurological deficit/number of treated mice [1, 15]: 1/8
Number of animals demonstrating neurological deficit/number of treated mice [1, 16]: 1/4

Cc1ccc(/C=C2\CCC/C(=C\c3cccc([N+](=O)[O-])c3)C2=O)cc1 [Compound 2e]
Neurotoxicity in mice (in words) [1]: did not display any neurotoxic symptoms
CC50 at 24 h [2]: > 331 µM

COc1ccc(/C=C2\CCC/C(=C\c3cccc([N+](=O)[O-])c3)C2=O)cc1 [Compound 2f]
Number of animals demonstrating neurological deficit/number of treated mice ([1]; 30 mg/kg intraperitoneally, 0.5 h): 1/4
Neurotoxicity in mice (in words) [1]: Marginal neurotoxicity
CC50 at 24 h [2]: > 262 µM

COc1cc(/C=C2\CCC/C(=C\c3cccc([N+](=O)[O-])c3)C2=O)cc(OC)c1OC [Compound 2g]
CC50 at 24 h [2]: > 379 µM

O=C1/C(=C/c2ccccc2)CCC/C1=C\c1ccc([N+](=O)[O-])cc1 [Compound 3a]
Neurotoxicity in mice (in words) [1]: did not display any neurotoxic symptoms
CC50 at 24 h [2]: 259 µM

O=C1/C(=C/c2ccc(F)cc2)CCC/C1=C\c1ccc([N+](=O)[O-])cc1 [Compound 3b]
Number of animals demonstrating neurological deficit/number of treated mice [1, 15]: 1/8
Neurotoxicity in mice (in words) [1]: Marginal neurotoxicity
CC50 at 24 h [2]: > 375 µM

O=C1/C(=C/c2ccc(Cl)cc2)CCC/C1=C\c1ccc([N+](=O)[O-])cc1 [Compound 3c]
Neurotoxicity in mice (in words) [7]: did not display any neurotoxic symptoms; also recorded: no neurotoxicity

CN(C)c1ccc(/C=C2\CCC/C(=C\c3ccc([N+](=O)[O-])cc3)C2=O)cc1 [Compound 3d]
Number of animals demonstrating neurological deficit/number of treated mice [1, 15]: 2/8

Cc1ccc(/C=C2\CCC/C(=C\c3ccc([N+](=O)[O-])cc3)C2=O)cc1 [Compound 3e]
Number of animals demonstrating neurological deficit/number of treated mice [1, 16]: half or more and 3/4
CC50 at 24 h [2]: > 280 µM

COc1ccc(/C=C2\CCC/C(=C\c3ccc([N+](=O)[O-])cc3)C2=O)cc1 [Compound 3f]
CC50 [8]: > 400 µM
CC50 ([9]; reported previously ref 26): > 400 µM
CC50 ([10]; reported previously ref 26): > 400 µM
CC50 [11]: > 400 µM
CC50 [12]: > 400 µM

COc1cc(/C=C2\CCC/C(=C\c3ccc([N+](=O)[O-])cc3)C2=O)cc(OC)c1OC [Compound 3g]
Number of animals demonstrating neurological deficit/number of treated mice [7, 15]: 2/8
Neurotoxicity in mice (in words) [7]: Marginal neurotoxicity

O=C1CCCC/C1=C\c1ccccc1[N+](=O)[O-] [Compound 4a]
Number of animals demonstrating neurological deficit/number of treated mice [1, 16]: 1/4
Neurotoxicity in mice (in words) [1]: Marginal neurotoxicity
CC50 at 24 h [2]: 146 µM

O=C1CCCC/C1=C\c1cccc([N+](=O)[O-])c1 [Compound 4b]
Number of animals demonstrating neurological deficit/number of treated mice [1, 16]: 1/4
CC50 at 24 h [2]: 60 µM

COc1ccc(/C=C2\CCC/C(=C\c3ccc([N+](=O)[O-])cc3)C2=O)c(OC)c1OC [Compound 5a, 6-(4-Nitrobenzylidene)-2-(2,3,4-trimethoxybenzylidene) cyclohexanone]
Neurotoxicity in mice (in words) [1]: did not display any neurotoxic symptoms

COc1cc(OC)c(OC)cc1/C=C1\CCC/C(=C\c2ccc([N+](=O)[O-])cc2)C1=O [Compound 5b, 6-(4-Nitrobenzylidene)-2-(2,4,5-trimethoxybenzylidene) cyclohexanone]
Number of animals demonstrating neurological deficit/number of treated mice [1, 15]: 1/8
Number of animals demonstrating neurological deficit/number of treated mice [1, 16]: 1/4
Neurotoxicity in mice (in words) [1]: Marginal neurotoxicity

N[C@@H](Cc1ccc(N(CCCl)CCCl)cc1)C(=O)O [Melphalan, reference compound]
CC50 ([9]; reported previously ref 27): 6 µM
CC50 [13]: 81 µM
CC50 ([10]; reported previously ref 27): 35 µM
LD50 [14]: 4.0 mg/kg
